{"source": "ChEMBL document CHEMBL5724801", "about": "“EUbOPEN Chemogenomics Library - Multiplex” (2024)", "tested_on": "HEK-293T", "test": "Multiplex assay against HEK293T", "format": "toxicity, cell-based", "details": "human", "procedure,_shortened": "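Four dyes were applied at seeding to live cells: Hoechst33342, BioTracker Green Microtubule Cytoskeleton Dye, MitoTracker Red and Annexin V Alexa Fluor 680. Imaging after compound addition used a CQ1 microscope at 37°C and 5% CO2. CellPathfinder machine-learning gating then sorted cells into Hoechst high-intensity objects or normal cells, normal cells into healthy, pyknosed or fragmented nuclei, and pyknosed cells into mitotic or apoptotic, with tubulin, mitochondrial-mass and membrane-permeability phenotypes given as per cents of healthy-nucleus cells.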", "key": {"[1]": {"details": "12 h, 1 µM, compound concentration 1 uM"}, "[2]": {"details": "12 h, 10 µM, compound concentration 10 uM"}, "[3]": {"details": "24 h, 1 µM, compound concentration 1 uM"}, "[4]": {"details": "24 h, 10 µM, compound concentration 10 uM"}, "[5]": {"details": "48 h, 1 µM, compound concentration 1 uM"}, "[6]": {"details": "48 h, 10 µM, compound concentration 10 uM"}}, "note": "Values joined by “and” are separate entries in the source; they are usually repeats but may differ in a detail not shown here. Identical values can stand only once.", "data": [{"smiles": "O=C(NCC(=O)N1CC[C@H](N[C@H]2CC[C@@](O)(c3ccc(-c4ncccn4)cn3)CC2)C1)c1cccc(C(F)(F)F)c1", "note": "[PF-4136309]", "values": [{"measurement": "Population Apoptotic (%)", "setting": "[1]", "value": "44% and 34%"}, {"measurement": "Population Fragmented Nuclei (%)", "setting": "[1]", "value": "6% and 5%"}, {"measurement": "Population Healthy Nuclei (%)", "setting": "[1]", "value": 80, "unit": "%"}, {"measurement": "Population Hoechst High Intensity Objects (%)", "setting": "[1]", "value": "4% and 6%"}, {"measurement": "Population Membrane Permeable-Phenotype (%)", "setting": "[1]", "value": 0, "unit": "%"}, {"measurement": "Population Mitochondria Different-Phenotype (%)", "setting": "[1]", "value": "41% and 56%"}, {"measurement": "Population Mitotic Cells (%)", "setting": "[1]", "value": "56% and 66%"}, {"measurement": "Population Normal (%)", "setting": "[1]", "value": "95% and 93%"}, {"measurement": "Population Pyknosed Nuclei (%)", "setting": "[1]", "value": 13, "unit": "%"}, {"measurement": "Population Tubulin-Different-Phenotype (%)", "setting": "[1]", "value": "32% and 15%"}, {"measurement": "Total Cell Count", "setting": "[1]", "value": "393 and 389"}, {"measurement": "Population Apoptotic (%)", "setting": "[2]", "value": "39% and 48%"}, {"measurement": "Population Fragmented Nuclei (%)", "setting": "[2]", "value": "7% and 3%"}, {"measurement": "Population Healthy Nuclei (%)", "setting": "[2]", "value": "76% and 81%"}, {"measurement": "Population Hoechst High Intensity Objects (%)", "setting": "[2]", "value": "7% and 6%"}, {"measurement": "Population Membrane Permeable-Phenotype (%)", "setting": "[2]", "value": 0, "unit": "%"}, {"measurement": "Population Mitochondria Different-Phenotype (%)", "setting": "[2]", "value": "53% and 75%"}, {"measurement": "Population Mitotic Cells (%)", "setting": "[2]", "value": "60% and 51%"}, {"measurement": "Population Normal (%)", "setting": "[2]", "value": "92% and 93%"}, {"measurement": "Population Pyknosed Nuclei (%)", "setting": "[2]", "value": "15% and 14%"}, {"measurement": "Population Tubulin-Different-Phenotype (%)", "setting": "[2]", "value": "55% and 45%"}, {"measurement": "Total Cell Count", "setting": "[2]", "value": "358 and 295"}, {"measurement": "Population Apoptotic (%)", "setting": "[3]", "value": "25% and 39%"}, {"measurement": "Population Fragmented Nuclei (%)", "setting": "[3]", "value": "10% and 8%"}, {"measurement": "Population Healthy Nuclei (%)", "setting": "[3]", "value": 80, "unit": "%"}, {"measurement": "Population Hoechst High Intensity Objects (%)", "setting": "[3]", "value": "2% and 5%"}, {"measurement": "Population Membrane Permeable-Phenotype (%)", "setting": "[3]", "value": 0, "unit": "%"}, {"measurement": "Population Mitochondria Different-Phenotype (%)", "setting": "[3]", "value": "26% and 31%"}, {"measurement": "Population Mitotic Cells (%)", "setting": "[3]", "value": "74% and 60%"}, {"measurement": "Population Normal (%)", "setting": "[3]", "value": "97% and 94%"}, {"measurement": "Population Pyknosed Nuclei (%)", "setting": "[3]", "value": "9% and 11%"}, {"measurement": "Population Tubulin-Different-Phenotype (%)", "setting": "[3]", "value": "15% and 13%"}, {"measurement": "Total Cell Count", "setting": "[3]", "value": "561 and 485"}, {"measurement": "Population Apoptotic (%)", "setting": "[4]", "value": "35% and 57%"}, {"measurement": "Population Fragmented Nuclei (%)", "setting": "[4]", "value": "10% and 8%"}, {"measurement": "Population Healthy Nuclei (%)", "setting": "[4]", "value": "73% and 80%"}, {"measurement": "Population Hoechst High Intensity Objects (%)", "setting": "[4]", "value": "7% and 5%"}, {"measurement": "Population Membrane Permeable-Phenotype (%)", "setting": "[4]", "value": "1% and 0%"}, {"measurement": "Population Mitochondria Different-Phenotype (%)", "setting": "[4]", "value": "39% and 54%"}, {"measurement": "Population Mitotic Cells (%)", "setting": "[4]", "value": "64% and 42%"}, {"measurement": "Population Normal (%)", "setting": "[4]", "value": "92% and 94%"}, {"measurement": "Population Pyknosed Nuclei (%)", "setting": "[4]", "value": "16% and 11%"}, {"measurement": "Population Tubulin-Different-Phenotype (%)", "setting": "[4]", "value": "36% and 27%"}, {"measurement": "Total Cell Count", "setting": "[4]", "value": "450 and 384"}, {"measurement": "Population Apoptotic (%)", "setting": "[5]", "value": "18% and 27%"}, {"measurement": "Population Fragmented Nuclei (%)", "setting": "[5]", "value": 16, "unit": "%"}, {"measurement": "Population Healthy Nuclei (%)", "setting": "[5]", "value": "78% and 77%"}, {"measurement": "Population Hoechst High Intensity Objects (%)", "setting": "[5]", "value": "0% and 2%"}, {"measurement": "Population Membrane Permeable-Phenotype (%)", "setting": "[5]", "value": "1% and 0%"}, {"measurement": "Population Mitochondria Different-Phenotype (%)", "setting": "[5]", "value": "14% and 16%"}, {"measurement": "Population Mitotic Cells (%)", "setting": "[5]", "value": "81% and 72%"}, {"measurement": "Population Normal (%)", "setting": "[5]", "value": "99% and 97%"}, {"measurement": "Population Pyknosed Nuclei (%)", "setting": "[5]", "value": "4% and 5%"}, {"measurement": "Population Tubulin-Different-Phenotype (%)", "setting": "[5]", "value": "9% and 11%"}, {"measurement": "Total Cell Count", "setting": "[5]", "value": "1007 and 907"}, {"measurement": "Population Apoptotic (%)", "setting": "[6]", "value": "31% and 43%"}, {"measurement": "Population Fragmented Nuclei (%)", "setting": "[6]", "value": "13% and 11%"}, {"measurement": "Population Healthy Nuclei (%)", "setting": "[6]", "value": "75% and 79%"}, {"measurement": "Population Hoechst High Intensity Objects (%)", "setting": "[6]", "value": "5% and 4%"}, {"measurement": "Population Membrane Permeable-Phenotype (%)", "setting": "[6]", "value": 0, "unit": "%"}, {"measurement": "Population Mitochondria Different-Phenotype (%)", "setting": "[6]", "value": "34% and 46%"}, {"measurement": "Population Mitotic Cells (%)", "setting": "[6]", "value": "68% and 56%"}, {"measurement": "Population Normal (%)", "setting": "[6]", "value": "94% and 95%"}, {"measurement": "Population Pyknosed Nuclei (%)", "setting": "[6]", "value": "11% and 8%"}, {"measurement": "Population Tubulin-Different-Phenotype (%)", "setting": "[6]", "value": "23% and 30%"}, {"measurement": "Total Cell Count", "setting": "[6]", "value": "636 and 468"}]}]}
